Screens (PubChem)
The sample as a whole holds a higher share of hits than the screen did.
Lmaj promast: Leishmania major promastigote growth inhibition; Leishmania major promastigotes, resazurin fluorescence viability; inhibition, % at 10 µM; 9% of 200,000 active; AID 1063; in the data active = inhibition above about 50%;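 note: promastigotes grown with compound for 44 hours at 28 °C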
NLRP3 yeast inh: NALP3 inhibition in yeast | Yeast reconstituted NLRP3/ASC/caspase-1, beta-gal luminescence, 24 h | 0.39% of 330,000 active | inhibition, % at 10 µM;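 active = inhibition of 50% or more; inactive = inhibition below 50%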;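 note: plate controls were induced DMSO wells for no effect and uninduced yeast grown without galactose for full effect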
PolyA inh: blocks polyadenylation in yeast reporter cells | AID 1875 | 0.02% of 300,000 active | S. cerevisiae SKY197-pL101 polyadenylation reporter, beta-gal luminescence; efflux-impaired pdr1/pdr3 knockout yeast; score 100 = 6 SD above DMSO | activity score, % at 12 µM;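 active = lowest replicate activity score at least 50, where 100 means six control SD above control mean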;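 note: yeast exposed to compound for 9 h at 30 °C; higher score means more reporter readthrough which indicates perturbed polyadenylation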
NALP1 yeast inh: inhibitors of NALP1 inflammasome in yeast | S. cerevisiae NALP1/ASC/caspase-1 growth, X-gal OD620, 72 h | inhibition, % at 10 µM | 0.61% of 280,000 active; in the data active = inhibition mostly above about 24%, no sharp cut-off; inactive = mostly below about 32%
T cruzi repl: blocks replication of Trypanosoma cruzi | T. cruzi beta-gal in NIH3T3, luminescence, 90 h | inhibition, % (no concentration beside the values) | 1.4% of 300,000 active | AID 1885;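 active = mean inhibition across valid replicates above about 55%, limit read from the data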;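 note: signal also drops with host cell toxicity which is not excluded here; 0% = plate median of DMSO wells and 100% = zero luminescence signal; higher percent means less beta-gal luminescence so fewer parasites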
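System: Mouse NIH/3T3 fibroblasts infected with β-gal-expressing T. cruzi Tulahuen C4 | Quantity: NIH/3T3 cells, 5,000 per well | Reagent: 5000 reporter trypomastigotes per well | Dosing: Compound pinned at 50 nL/well, DMSO | Schedule: 3 h host attachment, then at least 90 h co-culture | Detection: GalScreen luminescence, 60 min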
Calb FLC: C. albicans growth modulation with fluconazole | 0.57% of 300,000 active | C. albicans CaCi-2 + fluconazole, Alamar Blue growth, 48 h | growth inhibition, % (test concentration not listed);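 active = growth inhibition above about 58% in most replicates, limit read from the data, passing the limit was not always enough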;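 note: all wells also contain fluconazole at 8 µg/ml as a sub-toxic cotreatment; 0% = median of DMSO wells and 100% = median of geldanamycin control wells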
Active calls of the source: *; ? = inconclusive; / = no result shown.

SMILES | Lmaj promast | NLRP3 yeast inh | PolyA inh | NALP1 yeast inh | T cruzi repl | Calb FLC
CCCCSC1=NN1c1nc(N)nc(C)c1CC | 1.2 | 12.3 | -12.4 | -1.2 | 8.7 | -1.0
NCCNc1ccc([N+](=O)[O-])c2cccnc12 | 3.1 | 32.5 | -28.7 | 0.0 | ? | 6.1
O=C1NC(=O)N(Cc2ccc(F)cc2)C(=O)/C1=C\C=C\c1ccco1 | / | 16.7 | 16.2 | / | -57.5 | 8.0
COC(=O)C1=C(c2ccc(OC)c(OC)c2)C[C@@H]2CC[C@H]1N2C(=O)NCCOc1ccc(OC)cc1 | / | 22.0 | / | / | / | /
Cc1cc2c(C(C)C)c(O)c(O)c(C=O)c2c(O)c1-c1c(C)cc2c(C(C)C)c(O)c(O)c(C=O)c2c1O | -13.2 | / | / | -1.7 | / | /
COc1ccc(CN2CCCC(C(=O)c3cccc(Cl)c3)C2)cc1 (stereo unspecified) | / | 26.9 | -39.0 | -85.1 | 40.8 | 7.3
Cc1cc(OCCCC(=O)NCc2cccs2)ccc1Cl | 55.9* | 33.1 | -2.6 | 27.3 | -0.1 | 7.3
COc1ccccc1C(=O)C1CCCN(Cc2cnc(C)s2)C1 (stereo unspecified) | 5.5 | 7.0 | -0.4 | 18.8 | 19.4 | 4.6
CN1CCc2cc3c(c4c2C1Cc1ccccc1-4)OCO3 (stereo unspecified) | / | 39.3 | -5.6 | 21.9 | 29.9 | 92.4*
O=C(CN1C(=O)CN=C(c2ccccc2Cl)c2cc(Cl)ccc21)NCc1ccco1 | 97.4* | 13.5 | 1.9 | 0.5 | 8.6 | -0.1
COc1ccc2c(c1)/C(=C/c1cnc[nH]1)C(=O)N2 | / | 47.1 | -10.1 | 12.6 | 31.0 | /
CCCCC(=O)N/N=C/c1c(O)n(CCCC)c(=S)[nH]c1=O | / | 12.9 | 10.2 | -4.4 | -21.9 | 3.2
CN(C)C(=O)Oc1ccc2oc(=O)cc(-c3cc4ccccc4o3)c2c1 | / | 20.1 | -10.8 | 21.6 | 5.2 | 3.6
CN1CCN(CCC(C#N)(c2ccccc2)c2ccccc2)CC1 | 79.2* | -3.1 | -10.9 | 11.7 | 0.2 | -2.2
C/C=C1/CN2C3CC1C(CO)(C(=O)OC)C2Cc1c3n(C)c2ccccc12 (stereo unspecified) | / | 10.7 | -0.2 | 2.8 | -10.7 | -1.1
CCN(CC)CC(O)c1ccc(C2CCCC2)cc1 (stereo unspecified) | 94.5* | 8.9 | 7.0 | 37.7 | 30.7 | -1.8
O=C1CN=C(c2ccccc2)c2cc(Br)ccc2N1Cc1cc(=O)n2ccccc2n1 | 82.3* | -2.0 | 9.1 | 20.2 | 5.5 | -7.4
COCCCn1c(N)c(C(=O)NCc2ccco2)c2nc3ccccc3nc21 | / | 9.9 | -5.4 | 1.7 | 29.0 | -4.2
COCCNC(=O)c1c(N)n(Cc2ccco2)c2nc3ccccc3nc12 | 54.9* | -0.4 | 5.1 | 6.2 | 0.2 | 4.2
CC(NCc1cccc(Cl)c1Cl)C(O)c1ccccc1 (stereo unspecified) | 3.1 | 16.6 | 2.4 | 39.9 | 7.3 | -6.4
O=C(NCC(c1cccnc1)N1CCN(c2ccccc2F)CC1)Oc1ccccc1 (stereo unspecified) | 96.7* | 17.6 | -11.4 | 10.1 | 65.5* | 1.0
O=c1[nH]c(=S)[nH]c(O)c1N=Nc1ccc(OC(F)F)cc1 | -2.5 | 25.6 | -4.9 | -0.2 | -16.1 | 44.3
O=C(c1ccc(Cl)cc1)C1CCCN(Cc2cccc3cnccc23)C1 (stereo unspecified) | 98.5* | 9.5 | -9.4 | 3.3 | 47.9 | 6.3
COc1ccccc1CNCCc1ccc(F)cc1 | / | 9.7 | 12.6 | 2.2 | 51.6 | 2.8
CC1(C)CC[C@]2(C)CC[C@]3(C)C4C[C@@H]5OO[C@@]6(O5)C(CCCC6(C)C)[C@]4(C)CC[C@@]3(C)C2C1 (stereo partly specified) | / | 16.5 | / | / | / | /
SMILES | Lmaj promast | NLRP3 yeast inh | PolyA inh | NALP1 yeast inh | T cruzi repl | Calb FLC
Fc1ccc(CN2CCN(c3ccc(Cl)cc3)CC2)cc1 | -1.2 | 28.7 | 0.4 | -3.0 | -3.5 | -44.5
O=c1[nH]c(=O)n(CCC2=CCCCC2)c(O)c1/C=N/Nc1ccccc1 | 80.5* | 26.8 | -25.1 | 10.6 | 30.9 | -25.2
CCOC(=O)c1c(-n2c(C)cc(C=C3C(=O)NC(=O)NC3=O)c2C)sc2c1CCCC2 | 83.9* | 5.9 | 2.8 | 19.8 | -10.7 | 21.0
O=P(O)(Oc1ccccc1)OC(c1ccccc1)C(F)(F)C(F)(F)F (stereo unspecified) | -4.2 | 5.5 | -11.1 | -12.7 | -10.2 | 10.6
OC(CNC1CCCCCCC1)c1ccccc1 (stereo unspecified) | 15.1 | 22.7 | 6.9 | -16.9 | 5.3 | -14.1
Cc1nn(Cc2ccccc2)c(Cl)c1C(=O)OC(C)C(=O)Nc1ccc(F)cc1Cl (stereo unspecified) | -1.7 | 17.9 | -1.3 | / | 10.1 | ?
CCN1C[C@]2(C)CC[C@H](OC)[C@]34C2[C@H](OC(C)=O)[C@@]2(OCO[C@@]25C[C@H](OC)[C@H]2C[C@]3(O)C5[C@H]2OC)[C@@H]14 | / | -5.0 | 4.2 | 13.8 | -12.6 | -0.6
CC(NCc1ccc(Cl)cc1Cl)C(O)c1ccccc1 (stereo unspecified) | 64.4* | 17.1 | 1.7 | 22.1 | 4.5 | 2.1
O=C(COc1ccccc1)N1CCN(C2CCCC2)CC1 | 84.9* | -8.0 | -4.8 | -4.4 | 3.9 | -3.3
CCOC(=O)C1=C(N)OC2=C(C(=O)CCC2)[C@]12C(=O)N(CC(N)=O)c1ccccc12 | / | -10.0 | 6.5 | 36.0* | -5.8 | -3.7
CCOc1ccc(N2C(=O)/C(=C\c3cccs3)C(=O)NC2=S)cc1 | 100.1* | 14.4 | 4.2 | -22.4 | -2.2 | -0.6
CCOc1ccc(N2C(=O)/C(=C/c3ccco3)C(=O)NC2=S)cc1 | / | 14.6 | -2.3 | 2.2 | -19.2 | 2.6
COc1ccc(CCC(C)NCCc2ccccc2)cc1 (stereo unspecified) | 88.5* | 16.7 | 15.6 | 24.0 | 47.1 | -33.3
O=c1[nH]c(=S)n(C2CC2)c(O)c1/C=N/Nc1cccc2ccccc12 | -0.9 | 12.9 | -11.4 | 1.8 | 1.9 | -25.0
CC(C(=O)Nc1ccc(Br)cc1C(=O)c1ccccc1)N1CCCCC1 (stereo unspecified) | 99.7* | 5.0 | 0.6 | 5.0 | 0.2 | 20.8
c1ccc(CNCCc2c[nH]c3ccccc23)cc1 | / | 14.5 | 0.6 | 9.6 | 3.1 | -6.8
O=Cc1cn(Cc2ccccc2[N+](=O)[O-])c2ccccc12 | 50.4* | -9.6 | -10.8 | 24.9 | -24.3 | -16.4
CC1(C)C2CC=C(CN3CCOCC3)C1C2 (stereo unspecified) | 63.5* | 3.0 | -13.9 | 8.9 | 4.7 | -0.1
C=CCNC(=O)c1c(N)n(Cc2ccco2)c2nc3ccccc3nc12 | 100.2* | 4.1 | -6.1 | -2.1 | -14.5 | -18.2
CCOC(=O)C1(CCc2ccccc2)CCN(C2CCSCC2)CC1 | 88.3* | 31.2 | -26.8 | 9.2 | 17.9 | 33.3
CN1CCN(C(=O)COc2ccc(-c3nc4ccccc4s3)cc2)CC1 | 100.3* | 9.9 | 3.8 | 26.1 | 48.9 | 6.3
O=C1NC(=O)C(=Cc2ccc(OCC(=O)N3CCOCC3)cc2)C(=O)N1 | 54.1* | 6.4 | 17.0 | 18.0 | 0.4 | 0.1
